{"source": "ChEMBL document CHEMBL1811907", "about": "“Chemical and biological evaluation of dipeptidyl boronic acid proteasome inhibitors for use in prodrugs and pro-soft drugs targeting solid tumors” (J Med Chem, 2011)", "key": {"[1]": {"assay": "Inhibition of intracellular chymotrypsin-like activity of 20S proteasome in human HEK293 cells after 24 hrs by fluorescence plate reader", "format": "cell-based", "conditions": "HEK293, 24 h", "method_in_brief": "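HEK 293 ZsGreen proteasome-sensor cells (stable ZsGreen–ornithine decarboxylase degron fusion, G418 maintenance) seeded 3.2 × 10⁴ per well, grown 24 h. Then 24 h with inhibitor at 37 °C, 5% CO₂. Cells lysed in HEPES/EDTA/5% Triton buffer for 1 h; fluorescence ex 485/em 535 nm. Quadruplicates; variable-slope sigmoidal fit.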"}, "[2]": {"assay": "Inhibition of chymotrypsin-like activity of 20S proteasome using suc-LLVY-AMC as substrate preincubated for 10 mins before substrate addition at pH 7.6 by fluorescence assay", "method_in_brief": "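Inhibitor from 0.1 M ethanol stock diluted into pH 7.6 buffer (25 mM HEPES, 0.5 mM EDTA) and equilibrated overnight at room temperature (24 h per text). SDS-activated 20S proteasome preincubated 10 min with inhibitor before Suc-LLVY-AMC; fluorescence ex 360/em 460 nm after 30 min. Quadruplicates; variable-slope sigmoidal fit.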"}, "HEK293": {"tested_on": "HEK293", "assay": "Ratio of IC50 for intracellular chymotrypsin-like activity of 20S proteasome in human HEK293 cells to IC50 for in vitro chymotrypsin-like activity of 20S proteasome", "format": "cell-based"}, "Mus musculus": {"organism": "Mus musculus", "assay": "Inhibition of proteasome in mouse tumor cells relative to inhibition in blood cells", "format": "subcellular", "conditions": "concentration not given here"}, "[3]": {"assay": "Cytotoxicity against human FSCLL cells after 24 hrs by MTT assay", "format": "cell-based", "method_in_brief": "(§1)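 Cells seeded at 3.2 × 10⁴ per well, grown 24 h at 37 °C, 5% CO₂, then exposed to inhibitor dilutions 24 h. Inhibitor from 0.1 M ethanol stock, pre-equilibrated overnight in pH 2.0 or pH 7.6 buffer. MTT (5 mg/mL) added for 3 h; formazan dissolved overnight in acidic Triton/isopropanol; A570 read. Quadruplicates; variable-slope sigmoidal fit.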"}, "[4]": {"assay": "Ratio of CC50 for human follicular small-cell lymphocytic leukemia cells to IC50 for intracellular chymotrypsin-like activity of 20S proteasome in human HEK293 cells"}, "[5]": {"assay": "Inhibition of chymotrypsin-like activity of 20S proteasome using suc-LLVY-AMC as substrate preincubated for 10 mins before substrate addition at pH 2.0 by fluorescence assay", "method_in_brief": "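Inhibitor from 0.1 M ethanol stock diluted into pH 2.0 buffer (0.148 M HCl, 0.052 M KCl) and equilibrated overnight at room temperature (24 h per text). 20S proteasome SDS-activated, preincubated 10 min with inhibitor; Suc-LLVY-AMC added; fluorescence (ex 360/em 460 nm) read after 30 min. Assay-well pH checked. Quadruplicates; variable-slope sigmoidal fit.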"}, "[6]": {"assay": "Cytotoxicity against human HEK293 cells after 24 hrs by MTT assay", "format": "cell-based", "method_in_brief": "as §1"}, "[7]": {"assay": "Ratio of CC50 for human follicular small-cell lymphocytic leukemia cells to IC50 for chymotrypsin-like activity of 20S proteasome at pH 2.0"}}}
{"smiles": "CC(C)C[C@H](NC(=O)[C@H](Cc1ccccc1)NC(=O)c1cnccn1)B(O)O", "note": "[BORTEZOMIB]", "values": [{"measurement": "IC50", "setting": "[1]", "result": 27, "unit": "nM"}, {"measurement": "IC50", "setting": "[2]", "result": 14, "unit": "nM"}, {"measurement": "Ratio IC50", "setting": "HEK293", "result": 2.7}, {"measurement": "inhibition", "setting": "Mus musculus", "result": 44.8, "unit": "%"}, {"measurement": "CC50 at 24 h", "setting": "[3]", "result": 4, "unit": "nM"}, {"measurement": "Ratio CC50/IC50", "setting": "[4]", "result": 0.16}, {"measurement": "IC50", "setting": "[5]", "result": 10, "unit": "nM"}, {"measurement": "CC50 at 24 h", "setting": "[6]", "result": 347, "unit": "nM"}, {"measurement": "Ratio CC50/IC50", "setting": "[7]", "result": 0.4}]}
